Data set [1] is described as follows: folding enthalpy; higher = less favourable; fluorescence melt of hairpins on a sequencing array, two-state fit. Conditions: sodium 0.088 M. An outline of the steps:
(§1)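 In 50 mM Na-HEPES pH 8.0 containing 25 mM NaCl, hairpins from the library on a sequenced MiSeq flow cell were imaged for Cy3 fluorescence at 2.5 °C steps up to 60 °C, with Cy3 and quencher oligos annealed. After normalisation to pre-quench Cy3 and to control constructs, two-state fits with bootstrapping gave melting temperature and folding enthalpy. Four replicates were combined by inverse-variance weighting, and fitted temperatures were shifted up by 9.35 °C to match UV melts.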

Data set [2] can be described thus: melting temperature; fluorescence melt of hairpins on a sequencing array, two-state fit, raised by 9.35 °C to match UV melts. Conditions: sodium 0.088 M. An outline of the steps: as §1

With GATCTGTACGCAGATC ((((((....)))))), the folding enthalpy in data set [1] was -44.9 kcal/mol. For the same sequence, the Tm in data set [2] worked out at 54.4 °C.

As to GTGAGCGAAAGCTATCAC ((((((....)))..))), the folding enthalpy in data set [1] is -18.3 kcal/mol. The Tm in data set [2] stood at 37.6 °C.

With GTAGCCGAAAGGCGTTAC ((((((....)))..))), in data set [1], the folding enthalpy was -8 kcal/mol. In addition, the Tm in data set [2] came out at 38.9 °C.

Turning to GGTGTCGAAAGACACACC ((((((....)))..))), in data set [1], the folding enthalpy is -9.34 kcal/mol. Further, in data set [2], the Tm was found to be 52.5 °C.

Regarding GGATCTCGAAAGAGTCC (((.(((....)))))), in data set [1], the folding enthalpy is -25.1 kcal/mol. For the same sequence, the Tm in data set [2] turned out to be 49.3 °C.

With GCCAAAGGAAACTTCGGC (((.(((....))).))), in data set [1], the folding enthalpy was -24 kcal/mol. Besides, the Tm in data set [2] turned out to be 39.6 °C.

In the case of GCGGGCAGCCGC ((((....)))), the folding enthalpy in data set [1] was -16.4 kcal/mol. For the same sequence, the Tm in data set [2] worked out at 63.5 °C.

GCTCCTGCGAAAGCAAGC (((..(((....)))))): the folding enthalpy in data set [1] was -9.07 kcal/mol. For the same sequence, the Tm in data set [2] worked out at 26.7 °C.

Consider GATCTTGCAAAAGATC ((((((....)))))), for which the folding enthalpy in data set [1] was -37.5 kcal/mol. Further, the Tm in data set [2] was found to be 53.5 °C.

Turning to GGTGTGGAAACACACC ((((((....)))))), the folding enthalpy in data set [1] was -30.2 kcal/mol. In addition, the Tm in data set [2] worked out at 66.6 °C.

On to GATCAATAGCTTGATC ((((((....)))))), for which, in data set [1], the folding enthalpy was -29.6 kcal/mol. The Tm in data set [2] was determined as 40.5 °C.

Regarding GATCAACTGCTTGATC ((((((....)))))), the folding enthalpy in data set [1] was -31.5 kcal/mol. In addition, the Tm in data set [2] worked out at 44 °C.

On to GTGTTGGCGAAAGCCCAC (((..(((....)))))), for which the folding enthalpy in data set [1] was -15.6 kcal/mol. Also, the Tm in data set [2] came to 47 °C.

Consider GTGACGGGAAACCGCCAC (((.(((....))).))), for which the folding enthalpy in data set [1] is -42.1 kcal/mol. For the same sequence, in data set [2], the Tm amounted to 52.2 °C.

For the sequence CGTGCGGAAACGCTTACG ((((((....)))..))), the folding enthalpy in data set [1] is -22.6 kcal/mol. Moreover, the Tm in data set [2] was determined as 38.4 °C.

Consider GGTTGCACGAAAGTGACC (((..(((....)))))), for which the folding enthalpy in data set [1] was -11.2 kcal/mol. In addition, the Tm in data set [2] was 34.2 °C.

For GATCAATCAATTGATC ((((((....)))))), in data set [1], the folding enthalpy was -36 kcal/mol. Besides, the Tm in data set [2] was 45 °C.

With GATCAGTTTACTGATC ((((((....)))))), the folding enthalpy in data set [1] is -49.2 kcal/mol. In addition, the Tm in data set [2] stood at 59.6 °C.

Take GCATACGAAAGTAAGTGC ((((((....)))..))): in data set [1], the folding enthalpy is -21.4 kcal/mol. For the same sequence, the Tm in data set [2] was 34.5 °C.

Regarding GTTGACCGAAAGGTGAAC (((.(((....))).))), in data set [1], the folding enthalpy is -27 kcal/mol. The Tm in data set [2] turned out to be 48.4 °C.

Turning to GATCACCCGTGTGATC ((((((....)))))), in data set [1], the folding enthalpy is -47.7 kcal/mol. For the same sequence, in data set [2], the Tm was found to be 55.5 °C.

Regarding GTCGCACGAAAGTGGGAC (((.(((....))).))), the folding enthalpy in data set [1] was -38.5 kcal/mol. Further, the Tm in data set [2] worked out at 67.4 °C.

On to GCTCCAGCGAAAGCTAGC (((..(((....)))))), for which, in data set [1], the folding enthalpy is -8.7 kcal/mol. Besides, the Tm in data set [2] worked out at 34 °C.

Turning to GATCCCCTGTGGGATC ((((((....)))))), in data set [1], the folding enthalpy is -33.3 kcal/mol. For the same sequence, in data set [2], the Tm worked out at 63 °C.

GAGTCTGGAAACAGACCC (.(((((....))))).): the folding enthalpy in data set [1] was -14.2 kcal/mol. Moreover, the Tm in data set [2] came out at 38 °C.

As to GTACACGAAAGTGTGTAC ((((((....)))..))), in data set [1], the folding enthalpy is -13.8 kcal/mol. For the same sequence, the Tm in data set [2] was 46 °C.

As for GGGCCGGGAAACCGACCC (((.(((....))).))), the folding enthalpy in data set [1] is -43.9 kcal/mol. The Tm in data set [2] is 57.5 °C.

For the sequence GTCAACGAAAGTTGGGAC ((((((....)))..))), the folding enthalpy in data set [1] was -11.5 kcal/mol. The Tm in data set [2] turned out to be 32.7 °C.

In the case of GCGTCACAACGC ((((....)))), the folding enthalpy in data set [1] was -27.2 kcal/mol. Further, the Tm in data set [2] came to 55.2 °C.

For GATCTCTCGAGAGATC ((((((....)))))), the folding enthalpy in data set [1] is -40.5 kcal/mol. Moreover, the Tm in data set [2] is 54.1 °C.

As to GTCCGCCGAAAGGCCGAC (((.(((....))).))), the folding enthalpy in data set [1] was -20.5 kcal/mol. The Tm in data set [2] was 49.2 °C.

Turning to GCAAAGCGAAAGCCTCGC ((.(.((....)).).)), in data set [1], the folding enthalpy was -7.59 kcal/mol. Further, the Tm in data set [2] was determined as 27.9 °C.

As for GCACGAGGAAACCCGTAC (.(((.(....).))).), in data set [1], the folding enthalpy is -6.61 kcal/mol. The Tm in data set [2] is 21.9 °C.

Consider GATCTCGGGGAGATC ((((((...)))))), for which the folding enthalpy in data set [1] is -30.2 kcal/mol. In data set [2], the Tm turned out to be 54.3 °C.

GATCCGGTTGCGGATC ((((((....)))))): the folding enthalpy in data set [1] was -40.3 kcal/mol. Also, the Tm in data set [2] is 59.6 °C.

Take GTAGACACGAAAGTGTAC (((..(((....)))))): in data set [1], the folding enthalpy is -10.5 kcal/mol. The Tm in data set [2] turned out to be 32 °C.

For the sequence GAGTCAGGAAACTAACTC ((((.((....)).)))), the folding enthalpy in data set [1] was -12.4 kcal/mol. Also, in data set [2], the Tm stood at 25.4 °C.
